From ChEMBL document CHEMBL4130635, “2,4-Diaminoquinazolines as Dual Toll-like Receptor (TLR) 7/8 Modulators for the Treatment of Hepatitis B Virus” (J Med Chem, 2018)
Active and inactive are the calls of the source. No cut-off for these calls is given here.

What was measured:
[1] = target: T1, TLR7 and TLR8 (Homo sapiens) (UniProt Q9NYK1+Q9NR97); assay: Agonist activity at TLR7/8 in human PBMCs co-cultured with primary human hepatocytes infected with HBV genotype C for 12 days assessed as increase in MIP-1beta levels up to 5 uM measured after 42 days
Cynomolgus monkey [2] = assay: Induction of ISG response in cynomolgus monkey plasma assessed as upregulation of Mx1 mRNA expression at 3 mg/kg, po after 24 hrs by Fluidigm RT-qPCR analysis (reference value: 1); format: functional, Macaca fascicularis
Summary of the method: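 Cynomolgus monkeys, single oral doses of 1, 3, 9 and 30 mg/kg with a planned 2-week wash-out between doses. Systemic ISG (ISG15, Mx1, OAS1) mRNA was measured by Fluidigm RT-qPCR at 1, 2, 4, 8 and 24 h postdose.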

[3] = Cmax in cynomolgus monkey plasma at 30 mg/kg, po by LC-MS analysis; format: ADME, organism-based, Macaca fascicularis; set-up: dose 30 mg/kg, route oral
Summary of the method: (§1)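 Healthy cynomolgus monkeys received oral doses of 1, 3, 9 and 30 mg/kg, with a 2-week wash-out between doses. Systemic compound concentrations by LC−MS at 0.25, 0.5, 1, 2, 4, 8 and 24 h postdose.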

[4] = AUC (0 to last) in cynomolgus monkey plasma at 1 mg/kg, po by LC-MS analysis; format: ADME, organism-based, Macaca fascicularis; set-up: dose 1 mg/kg, time 0 - last, route oral
Summary of the method: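 Healthy cynomolgus monkeys received single oral doses of 1, 3, 9 and 30 mg/kg, with a 2-week wash-out between doses. Systemic compound concentrations were measured by LC–MS at 0.25, 0.5, 1, 2, 4, 8 and 24 h postdose.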

Cynomolgus monkey [5] = assay: Proinflammatory activity in cynomolgus monkey plasma assessed as IL-8 levels at 9 mg/kg, po after 24 hrs by Luminex assay (reference value: 430 pg/ml); format: functional, Macaca fascicularis
Plasma [6] = assay: Upregulation of IP-10 mRNA expression levels in C57BL/6J mouse plasma at 3 mg/kg, po by RT-qPCR analysis (reference value: 1); format: functional
[7] = Intrinsic clearance in dog liver microsomes assessed per mg protein at 1 uM up to 60 mins; format: ADME, Canis lupus familiaris, microsome; conditions: read-out: CLH
Cynomolgus monkey [8] = assay: Anti-inflammatory activity in cynomolgus monkey plasma assessed as IL-10 levels at 3 mg/kg, po after 24 hrs by Luminex assay (reference value: 195 pg/ml); format: functional, Macaca fascicularis
[9] = target: T1, TLR7 and TLR8 (Homo sapiens); assay: Agonist activity at TLR7/8 in human PBMCs co-cultured with primary human hepatocytes infected with HBV genotype C for 12 days assessed as increase in IL-12p40 levels up to 5 uM measured after 42 days
Plasma [10] = assay: Effect on cytokine profile in C57BL/6J mouse plasma assessed as IFNgamma levels at 30 mg/kg, po by multiplex assay; format: functional
Summary of the method: (§2)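 Single oral gavage in 20% HP-β-CD to healthy C57BL/6 mice, groups of 15 at 0.3, 1, 3, 10 or 30 mg/kg. Three mice per group sacrificed at 0.5, 1, 2, 4 or 7 h. Plasma and liver cytokines by multiplex, maximum level reported, rounded to nearest multiple of 5.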

Cynomolgus monkey [11] = assay: Effect on cytokine profile in cynomolgus monkey plasma assessed as IL-15 levels at 9 mg/kg, po after 24 hrs by Luminex assay (reference value: 20 pg/ml); format: functional, Macaca fascicularis
Summary of the method: (§3)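 Healthy cynomolgus monkeys given single oral doses of 1, 3, 9 and 30 mg/kg, with a 2-week wash-out planned between doses. Systemic cytokine levels in plasma were sampled at 0.5, 1, 2, 4, 9 and 24 h postdose.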

Mus musculus = assay: Toxicity in C57BL/6J mouse at 30 mg/kg, po after 1 to 2 hrs […]; format: organism-based; conditions: in vivo
Liver [12] = assay: Effect on cytokine profile in C57BL/6J mouse liver assessed as IL-12p70 levels at 0.3 mg/kg, po by multiplex assay (reference value: 5 pg/g); format: functional, organism-based; summary of the method: as §2
Plasma [13] = assay: Effect on cytokine profile in C57BL/6J mouse plasma assessed as IL-12p70 levels at 1 mg/kg, po by multiplex assay (reference value: 560 pg/ml); format: functional; summary of the method: as §2
[14] = target: Voltage-gated inwardly rectifying potassium channel KCNH2 (Homo sapiens, UniProt Q12809); assay: Inhibition of radioligand binding to human ERG expressed in HEK293 cell membranes by scintillation counting method
Plasma [15] = assay: Proinflammatory activity in C57BL/6J mouse plasma assessed as IL-6 levels at 3 mg/kg, po by multiplex assay (reference value: 505 pg/ml); format: functional
Cynomolgus monkey [16] = assay: Effect on cytokine profile in cynomolgus monkey plasma assessed as IL-15 levels at 30 mg/kg, po after 24 hrs by Luminex assay (reference value: 20 pg/ml); format: functional, Macaca fascicularis; summary of the method: as §3
[17] = Cmax in C57BL/6J mouse liver at 10 mg/kg, po by LC-MS analysis; format: ADME, organism-based; set-up: dose 10 mg/kg, route oral
Summary of the method: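 Healthy C57BL/6 mice, groups of 15, given a single oral dose (0.3, 1, 3, 10 or 30 mg/kg) in 20% HP-β-CD. Blood drawn at 0.5 h. Three mice per group sacrificed at 0.5, 1, 2, 4 or 7 h, and compound in plasma and liver measured by LC−MS. Values rounded to whole numbers.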

Cynomolgus monkey [18] = assay: Effect on cytokine profile in cynomolgus monkey plasma assessed as IL-15 levels at 3 mg/kg, po after 24 hrs by Luminex assay (reference value: 20 pg/ml); format: functional, Macaca fascicularis; summary of the method: as §3
Liver [19] = assay: Anti-inflammatory activity in C57BL/6J mouse liver assessed as IL-10 levels at 0.3 mg/kg, po by multiplex assay (reference value: 2 pg/g); format: functional
Summary of the method: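 Mice (C57BL/6) got a single oral dose of 0.3–30 mg/kg in 20% HP-β-CD, in groups of 15. Three per group were sacrificed at 0.5, 1, 2, 4 or 7 h, and liver cytokines were measured by multiplex. Values were rounded to the nearest multiple of 5.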

Cynomolgus monkey [20] = assay: Effect on cytokine profile in cynomolgus monkey plasma assessed as IL-12P70 levels at 1 mg/kg, po after 24 hrs by Luminex assay (reference value: 2.17 pg/ml); format: functional, organism-based; conditions: Macaca fascicularis; summary of the method: as §3
Cynomolgus monkey [21] = assay: Effect on cytokine profile in cynomolgus monkey plasma assessed as IL-12P70 levels at 30 mg/kg, po after 24 hrs by Luminex assay (reference value: 2.17 pg/ml); format: functional, Macaca fascicularis; summary of the method: as §3
Liver [22] = assay: Effect on cytokine profile in C57BL/6J mouse liver assessed as IFNgamma levels at 1 mg/kg, po by multiplex assay; format: functional, organism-based; summary of the method: as §2
Liver [23] = assay: Proinflammatory activity in C57BL/6J mouse liver assessed as TNFalpha levels at 3 mg/kg, po by multiplex assay (reference value: 15 pg/g); format: functional
[24] = Intrinsic clearance in mouse liver microsomes assessed per mg protein at 1 uM up to 60 mins; format: ADME, microsome; conditions: read-out: CLH
[25] = Cmax in cynomolgus monkey plasma at 3 mg/kg, po by LC-MS analysis; format: ADME, organism-based, Macaca fascicularis; set-up: dose 3 mg/kg, route oral; summary of the method: as §1
[26] = target: T1, TLR7 and TLR8 (Homo sapiens); assay: Agonist activity at TLR7/8 in human PBMCs co-cultured with primary human hepatocytes infected with HBV genotype C for 12 days assessed as increase in IFNalpha2 levels up to 5 uM measured after 42 days
Cynomolgus monkey [27] = assay: Proinflammatory activity in cynomolgus monkey plasma assessed as TNFalpha levels at 30 mg/kg, po after 24 hrs by Luminex assay (reference value: 285 pg/ml); format: functional, Macaca fascicularis

T1 sequence (Q9NR97 whole entry, looked up): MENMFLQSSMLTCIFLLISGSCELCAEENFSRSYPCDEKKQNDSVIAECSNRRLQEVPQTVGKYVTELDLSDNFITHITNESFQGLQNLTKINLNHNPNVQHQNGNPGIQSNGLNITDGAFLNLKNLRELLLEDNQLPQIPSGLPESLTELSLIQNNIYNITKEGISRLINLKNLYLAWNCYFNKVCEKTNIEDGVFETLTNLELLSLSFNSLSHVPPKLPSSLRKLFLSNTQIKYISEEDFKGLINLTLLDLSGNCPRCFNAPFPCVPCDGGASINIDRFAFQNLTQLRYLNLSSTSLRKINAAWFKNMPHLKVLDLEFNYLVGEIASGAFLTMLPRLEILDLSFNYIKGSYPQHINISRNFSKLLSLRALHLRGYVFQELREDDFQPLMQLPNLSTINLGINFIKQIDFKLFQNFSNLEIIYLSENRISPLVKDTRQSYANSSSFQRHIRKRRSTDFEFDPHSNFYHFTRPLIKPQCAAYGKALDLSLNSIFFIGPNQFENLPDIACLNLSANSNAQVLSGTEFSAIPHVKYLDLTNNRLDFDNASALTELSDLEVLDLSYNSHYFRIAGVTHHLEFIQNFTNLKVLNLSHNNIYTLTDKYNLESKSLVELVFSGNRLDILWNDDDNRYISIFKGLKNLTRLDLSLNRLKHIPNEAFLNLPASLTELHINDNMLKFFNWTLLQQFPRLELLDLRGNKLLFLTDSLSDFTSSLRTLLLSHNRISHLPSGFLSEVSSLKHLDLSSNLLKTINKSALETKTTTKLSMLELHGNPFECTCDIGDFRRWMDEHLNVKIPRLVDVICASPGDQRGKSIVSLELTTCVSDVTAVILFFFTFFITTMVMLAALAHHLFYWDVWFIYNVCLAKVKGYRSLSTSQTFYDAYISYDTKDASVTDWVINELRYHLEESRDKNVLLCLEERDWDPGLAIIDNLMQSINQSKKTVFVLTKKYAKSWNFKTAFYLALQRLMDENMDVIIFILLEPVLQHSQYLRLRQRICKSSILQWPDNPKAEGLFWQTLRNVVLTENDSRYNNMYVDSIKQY
T1 sequence (Q9NYK1 whole entry, looked up): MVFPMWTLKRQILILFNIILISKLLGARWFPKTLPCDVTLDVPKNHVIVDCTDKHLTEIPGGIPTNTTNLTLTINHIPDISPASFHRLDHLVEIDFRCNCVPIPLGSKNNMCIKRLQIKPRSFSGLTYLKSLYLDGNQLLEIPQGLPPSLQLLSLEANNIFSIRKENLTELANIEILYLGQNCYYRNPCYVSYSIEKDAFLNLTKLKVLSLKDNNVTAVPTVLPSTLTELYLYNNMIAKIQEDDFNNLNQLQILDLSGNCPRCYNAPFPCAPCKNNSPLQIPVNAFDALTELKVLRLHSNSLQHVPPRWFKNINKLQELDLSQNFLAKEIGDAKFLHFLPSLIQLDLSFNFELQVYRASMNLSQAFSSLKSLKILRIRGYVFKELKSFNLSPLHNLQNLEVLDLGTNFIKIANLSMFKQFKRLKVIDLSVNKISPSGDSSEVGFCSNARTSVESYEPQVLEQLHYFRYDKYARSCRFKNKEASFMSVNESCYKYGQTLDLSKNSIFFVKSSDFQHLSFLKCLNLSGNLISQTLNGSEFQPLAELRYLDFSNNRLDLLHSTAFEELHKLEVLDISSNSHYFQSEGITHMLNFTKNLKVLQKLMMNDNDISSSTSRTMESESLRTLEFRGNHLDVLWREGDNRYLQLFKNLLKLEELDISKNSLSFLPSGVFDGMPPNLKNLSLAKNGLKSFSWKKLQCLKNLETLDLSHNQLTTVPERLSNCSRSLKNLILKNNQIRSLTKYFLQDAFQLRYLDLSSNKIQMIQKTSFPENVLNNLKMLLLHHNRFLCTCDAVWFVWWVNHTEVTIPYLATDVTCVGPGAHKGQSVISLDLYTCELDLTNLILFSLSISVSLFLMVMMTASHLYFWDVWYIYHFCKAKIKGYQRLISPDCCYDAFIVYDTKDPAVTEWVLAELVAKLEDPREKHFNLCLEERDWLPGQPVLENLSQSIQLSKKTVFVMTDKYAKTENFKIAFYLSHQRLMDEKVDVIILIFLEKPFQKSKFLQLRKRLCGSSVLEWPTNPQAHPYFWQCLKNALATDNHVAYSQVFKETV
Sequence of Voltage-gated inwardly rectifying potassium channel KCNH2 (Q12809 whole entry): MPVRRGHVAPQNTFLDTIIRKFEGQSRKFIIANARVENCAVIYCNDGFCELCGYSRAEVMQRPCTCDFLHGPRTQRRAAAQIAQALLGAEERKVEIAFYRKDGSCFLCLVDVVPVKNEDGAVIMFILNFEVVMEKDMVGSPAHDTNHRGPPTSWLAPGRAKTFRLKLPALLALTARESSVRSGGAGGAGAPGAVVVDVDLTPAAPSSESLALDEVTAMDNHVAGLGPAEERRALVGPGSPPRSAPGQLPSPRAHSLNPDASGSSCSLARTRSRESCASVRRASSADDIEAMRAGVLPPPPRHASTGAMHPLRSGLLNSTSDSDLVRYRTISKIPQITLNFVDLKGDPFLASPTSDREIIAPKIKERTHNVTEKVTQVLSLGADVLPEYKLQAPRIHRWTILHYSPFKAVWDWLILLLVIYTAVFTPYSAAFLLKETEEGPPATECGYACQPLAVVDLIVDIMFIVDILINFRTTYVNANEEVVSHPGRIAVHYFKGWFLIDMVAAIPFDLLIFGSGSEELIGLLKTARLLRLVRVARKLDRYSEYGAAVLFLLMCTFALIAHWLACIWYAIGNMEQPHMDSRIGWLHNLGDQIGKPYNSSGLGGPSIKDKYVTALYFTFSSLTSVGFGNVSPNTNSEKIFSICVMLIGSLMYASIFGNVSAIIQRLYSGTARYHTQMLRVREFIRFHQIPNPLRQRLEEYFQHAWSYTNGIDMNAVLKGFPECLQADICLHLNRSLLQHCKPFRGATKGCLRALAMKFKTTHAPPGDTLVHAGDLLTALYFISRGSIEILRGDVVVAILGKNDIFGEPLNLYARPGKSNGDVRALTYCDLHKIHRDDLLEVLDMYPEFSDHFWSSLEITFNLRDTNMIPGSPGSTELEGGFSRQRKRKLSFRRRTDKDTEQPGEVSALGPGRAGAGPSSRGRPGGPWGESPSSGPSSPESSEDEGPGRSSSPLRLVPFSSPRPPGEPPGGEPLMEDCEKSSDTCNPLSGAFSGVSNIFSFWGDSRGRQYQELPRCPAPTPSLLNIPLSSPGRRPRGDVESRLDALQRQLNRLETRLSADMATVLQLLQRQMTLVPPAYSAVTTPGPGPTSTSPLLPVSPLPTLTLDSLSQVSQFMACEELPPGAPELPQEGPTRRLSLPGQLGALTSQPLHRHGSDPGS

CCC[C@@H](CCO)Nc1nc(N)nc2c(F)cccc12
Activity [1]: Active | fold change (FC) (Cynomolgus monkey [2]): 50 | Cmax [3]: 2070 ng/mL | AUC(0-t) [4]: 75 ng·h/mL | Activity (Cynomolgus monkey [5]): 1640 pg/mL | fold change (FC) (Plasma [6]): 2485 | microsomal CLint at 1 µM [7]: 21 µL/min/mg | Activity (Cynomolgus monkey [8]): 1615 pg/mL | Activity [9]: Active | Activity (Plasma [10]): 1010 pg/mL | Activity (Cynomolgus monkey [11]): 75 pg/mL | Activity (Mus musculus): Toxic | Activity (Liver [12]): Below limit of detection | Activity (Plasma [13]): 380 pg/mL | IC50 [14]: > 10 µM | Activity (Plasma [15]): 4970 pg/mL | Activity (Cynomolgus monkey [16]): 85 pg/mL | Cmax [17]: 1420 ng/g | Activity (Cynomolgus monkey [18]): 60 pg/mL | Activity (Liver [19]): 730 pg/g | Activity (Cynomolgus monkey [20]): Below limit of detection | Activity (Cynomolgus monkey [21]): 10.1 pg/mL | Activity (Liver [22]): Below limit of detection | Activity (Liver [23]): 2865 pg/g | microsomal CLint at 1 µM [24]: 100 µL/min/mg | Cmax [25]: 142 ng/mL | Activity [26]: Active | Activity (Cynomolgus monkey [27]): 2990 pg/mL
